# NF-kB expr up = raises NF-kB expression in human neuronal cells; hit rate 1.6% among 190,000; fold change at 12.5 µM; AID 1239; NF-kB reporter expression; stronger effect = higher value; in the data active = fold change above about 3.3
# sdo1 growth = restores growth of sdo1-depleted yeast | AID 817 | S. cerevisiae sdo1-depleted JHY4D growth rescue, OD600 30 h; stronger effect = higher value; pdr5 snq2 efflux-pump mutant strain | hit rate 0.21% among 140,000 | z-score at 10 µM;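 active = z-score above 3 at both the 24 hr and the 30 hr optical density reads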;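 also: z-score against mean and SD of all compound wells on the same plate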
# FLuc stim CS = firefly luciferase counter-screen for stimulation assays; P08659; ATPlite luciferase biochemical, luminescence, 10 min; 0 = ATP-free wells, 1 = DMSO control; activation factor at 10 µM; 200,000 tested, under 10 active;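 active = luciferase activation factor, scaled between plate controls, of at least 2 with compound at 10 µM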
# Target sequence (P08659 whole entry, looked up): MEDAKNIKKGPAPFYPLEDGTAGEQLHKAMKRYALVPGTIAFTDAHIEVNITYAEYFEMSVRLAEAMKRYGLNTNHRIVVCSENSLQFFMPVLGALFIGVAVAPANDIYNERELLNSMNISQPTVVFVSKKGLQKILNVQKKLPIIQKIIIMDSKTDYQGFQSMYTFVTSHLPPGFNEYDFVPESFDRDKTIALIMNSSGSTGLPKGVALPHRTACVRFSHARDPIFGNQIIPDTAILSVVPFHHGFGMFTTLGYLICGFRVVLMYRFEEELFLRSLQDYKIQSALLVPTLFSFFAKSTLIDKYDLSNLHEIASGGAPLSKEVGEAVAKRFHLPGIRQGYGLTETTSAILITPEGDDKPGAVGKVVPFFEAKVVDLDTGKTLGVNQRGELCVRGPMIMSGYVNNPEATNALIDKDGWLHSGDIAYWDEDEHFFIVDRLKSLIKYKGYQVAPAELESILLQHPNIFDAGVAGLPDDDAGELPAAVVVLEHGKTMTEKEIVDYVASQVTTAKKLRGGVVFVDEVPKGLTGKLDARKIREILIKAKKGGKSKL
#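 Material: Luciferase/luciferin reagent mix | Doses: Test compounds dosed from 2 mM stocks in 100% DMSO | Timing: 10 min incubation after luciferase reagent addition, room temperature | Measured by: Luminescence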
# STAT1 act = STAT1 signaling activation | NIH 3T3 STAT1-luciferase reporter, IFN-gamma, luminescence; 100% = IFN-gamma alone, no compound | activation (% of control), % at 5.5 µM | hit rate 2.6% among 200,000;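 active = activation above the screen-wide mean activation plus 3 SD, cut at about 130% in these data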;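 also: raw ratio to IFN-gamma control signal so 100% means no change and 0% no light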
# FLuc inh counter = inhibits firefly luciferase, flagging false hits in luciferase inhibition screens; ATPLite firefly luciferase biochemical luminescence, 10 min; P08659; AID 1006; inhibition, % at 10 µM; hit rate 1.5% among 200,000;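 active = inhibition above about 50% when tested at 10 µM, limit read from the data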
# APP 5'UTR act = activates APP 5'UTR luciferase reporter. hit rate 1% among 190,000. AID 1276. activation, % at 2 µM. SH-SY5Y APP 5'UTR luciferase reporter, luminescence; zero percent = DMSO vehicle wells;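 active = activation above a set limit, based on mean plus 3 SD of controls, cut at about 140% in these data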
# An asterisk follows results filed as active; nt = not tested or not shown. An excerpt weighted towards active compounds, which were near 4.3% of everything screened.
SMILES,NF-kB expr up,sdo1 growth,FLuc stim CS,STAT1 act,FLuc inh counter,APP 5'UTR act
Cc1ccc(C(=O)O)cc1N=Cc1cc(Br)cc(Br)c1O,1.34,-0.51,1.1,104.4,-7.6,0.0
COc1ccc(-c2cc(C(=O)Nc3nc4ccccc4s3)c3ccccc3n2)cc1OC,0.58,-0.67,1,103.1,0.6,15.7
Cc1nc2c(C(=O)N3CCCCC3)cnn2c(C)c1Cc1ccccc1F,1.45,-0.57,0.8,137.6*,20.8,132.1
COc1ccc(CCNC2CC(=O)N(C3CCCCC3)C2=O)cc1OC (stereo unspecified),1.02,nt,1,93.3,-1.2,-2.6
C/C(=N\Nc1ccc(C(=O)O)cc1)c1ccc(-n2ccnc2)cc1,1.02,nt,1,138.3*,1.1,102.1
c1ccc(SCc2nc(-c3ccncc3)no2)cc1,1.92,0.12,0.9,128.7*,6.9,11.5
CCNc1nc(NCC)n2c(SC(C(=O)Nc3cc(C)ccc3OC)c3ccccc3)nnc2n1 (stereo unspecified),0.62,1.78,1,86.8,-3.6,7.1
CCc1ccc(C2=NN(C(=O)OC)C(O)(C(F)(F)F)C2)cc1 (stereo unspecified),3.18,0.17,0.3,66.0,73.1*,136.2*
O=C(c1cccs1)N1CCc2ccccc21,1.8,-0.35,0.8,139.3*,24.5,52.4
O=Cc1ccccc1OCc1nnsc1Cl,0.86,nt,1,102.4,-4.2,-7.9
O=C(Nc1cccc(Cl)c1)c1ccc(OC(=S)N2CCOCC2)cc1,1.85,nt,0.9,130.5*,12.2,156.6*
CCOc1ccc(/C=C/C(=O)Nc2cccc(C(C)=O)c2)cc1,1.52,-0.11,0.4,135.5*,63.6*,24.6
COC(=O)c1ccc(C2CC(=O)Nc3cc(OC)c(OC)c(OC)c32)cc1 (stereo unspecified),1.17,0.08,1,89.7,-3.0,22.2
CCOC(=O)c1c(C)[nH]c(O)c1C=Nc1ccccc1,1.02,-0.38,1,108.5,-2.9,0.9
C/C(=N\NC(=O)c1ccc(F)cc1)c1cccc(NC(=O)c2ccco2)c1,0.94,-0.58,0.5,101.2,50.4*,13.9
COC(=O)CSC1=C(C#N)C(c2ccsc2)CC(=O)N1 (stereo unspecified),1.21,0.44,1,108.1,-4.6,12.4
Cc1ccc(Nc2n[nH]c(C)c2[N+](=O)[O-])cc1,3.1,-0.2,0.9,146.9*,10.0,54.3
O=C(NCCOc1ccccc1Cl)c1ncn[nH]1,0.91,nt,1,94.2,-2.2,-5.0
COc1ccc(NC(=O)Cn2cnc3sc(C)c(S(=O)(=O)N4CCN(C)CC4)c3c2=O)cc1OC,0.93,nt,1,100.4,-4.3,-9.8
Cc1ccc(NC(=O)c2ccc(F)cc2)nc1,3.07,nt,0.7,132.0*,31.9,77.2
O=C(Cc1cn2ccsc2n1)OCc1ccccc1,5.31*,-0.94,1,106.8,0.4,5.6
Cc1sc(NC(=O)c2ccccc2F)c(CN2CCCCC2)c1C,1.76,0.28,1,120.9,-0.8,23.6
c1csc(-c2ccc3ccccc3n2)c1,2.2,0.33,0.6,147.3*,40.0,42.9
Cc1nc2ccccc2nc1OCc1ccccc1,1.31,0.74,1.1,99.7,-5.1,15.6
Cc1cnc(NC(=O)CSc2nnc(-c3ccccc3)o2)s1,2.48,-0.86,1,128.7*,-2.3,112.9
SMILES,NF-kB expr up,sdo1 growth,FLuc stim CS,STAT1 act,FLuc inh counter,APP 5'UTR act
O=C(Nc1ccc2c(c1)OCCO2)NC12CC3CC(CC(C3)C1)C2,1.71,-0.74,0.9,142.3*,8.0,90.0
Cc1ccc2nc(CSc3nc(C)ccc3C#N)[nH]c2c1,1.72,-2.11,0.4,139.1*,64.6*,92.7
CCc1nc(Sc2nnnn2-c2ccccc2)c2c3c(sc2n1)CCCC3,7.95*,-0.61,1.1,89.5,-7.3,-17.7
O=C(/C=C/c1cccs1)N1CCc2ccccc21,8.11*,-0.03,0.1,133.7*,92.0*,187.0*
CCn1nnc(NC(=O)c2cccnc2Cl)n1,0.96,-0.17,1,109.4,-4.8,10.5
CN(C)c1ccc(C(=O)c2ccc(N(C)C)c3ccccc23)cc1,5.23*,-0.46,1.1,139.2*,-5.6,-95.4
Cc1cccc(OCCCC(=O)Nc2ccc(N(C)C)cc2)c1,1.19,0.44,1,145.2*,2.9,92.2
CN(Cc1cccs1)C(=O)CCCc1c[nH]c2ccccc12,1.04,nt,0.9,129.5*,5.2,57.9
Cc1nc2ccccc2nc(=O)c1NNc1ccccc1,1.79,-0.93,0.9,129.3*,7.5,24.0
COc1ccccc1NS(=O)(=O)c1ccc(NN=C2CCCCC2)c([N+](=O)[O-])c1,1.01,-0.08,1,95.4,-2.9,-8.2
COc1ccccc1CC(=O)NCC(c1ccco1)N1CCCCC1 (stereo unspecified),1.03,nt,1,98.8,-3.2,-15.7
O=C(COc1ccc(NS(=O)(=O)c2ccc(F)cc2)cc1)N1CCOCC1,1.05,nt,1,102.0,2.2,-2.0
CCOC(=O)C1(Cc2ccccc2)CCN(Cc2cn[nH]c2-c2ccccc2)CC1,0.77,nt,1,87.6,-4.9,-8.3
CCOC(=O)C(=Cc1ccc(OCc2ccc([N+](=O)[O-])cc2)c(OC)c1)C(=O)OCC,3.6*,-1.47,1,113.4,1.4,10.4
Cc1cc(NC(=O)c2ccccc2Cl)no1,1.79,0.32,0.7,122.8,27.9,47.4
O=C1C2C3C=CC(C4CC34)C2C(=O)N1/N=C/c1ccc([N+](=O)[O-])s1 (stereo unspecified),1.51,-0.94,1,110.2,-3.5,-0.8
ClCc1cc2ccccc2nc1Cl,1.32,nt,1.1,92.9,-5.0,4.3
O=[N+]([O-])c1ccc2nc(-c3ccccc3)oc2c1,2.15,nt,0.8,148.1*,18.1,52.9
Cc1ccc(NC(=O)c2ccc(OC(=O)COc3ccc(Cl)c(C)c3)cc2)cc1,1.89,0.13,0.9,140.0*,7.7,132.1
CCOC(=O)N1CCN(CC(=O)Nc2sccc2C#N)CC1,1.25,nt,1.1,90.6,-8.8,0.7
Cc1ccc(N2CN=C(c3ccccc3)NC2=S)cc1,2.26,-0.22,1,130.4*,2.0,77.0
O=C(Nc1ccc2c(c1)OCO2)Nc1ccc(Br)cn1,2.07,0.23,0.9,149.1*,11.1,18.2
O=C(NCc1ccccc1)c1cc(S(=O)(=O)N2CCCCC2)ccc1N1CCOCC1,1.08,nt,1,100.6,-2.2,17.0
CCc1nnc(NC(=O)CCC(=O)N2CCN(C3c4ccccc4-c4ccccc43)CC2)s1,1.03,-0.47,1.1,99.9,-8.0,13.8
O=C(Nc1ccncc1)c1sc2ccccc2c1Cl,1.4,nt,0.8,121.2,15.9,61.5
Cc1cc(Br)ccc1-n1[nH]c(C)c(C=Nc2cccc3nsnc23)c1=O,0.83,nt,1,107.9,-1.8,4.0
CCCn1c(SCC(=O)N2CCCC(C)C2)nnc1-c1cccnc1 (stereo unspecified),1.07,nt,1,103.1,-2.8,-1.6
